In ChEMBL document CHEMBL4118256, “Second Generation of Mannich Base-Type Derivatives with in Vivo Activity against Trypanosoma cruzi” (J Med Chem, 2018):
Calls of active or inactive are those of the source. The rule behind the calls is not given here.

Tests used:
Trypanosoma cruzi [1] = test: Antitrypanosomal activity against Trypanosoma cruzi MHOM/Pe/2011/Arequipa DTU 5 trypamastigotes infected in Balb/c mouse assessed as reduction in splenomegaly at 100 mg/kg, po once daily for 5 consecutive days starting from day 75 post infection measured on day 127 post infection relative to control; assay type: functional
[2] = Selectivity index, ratio of IC50 for African green monkey Vero cells to IC50 for Trypanosoma cruzi TINF/CH/1956/Tulahuen DTU 6 epimastigotes; assay type: toxicity; conditions: read-out: Ratio IC50
Method in brief: (§1)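 SI is Vero IC50 divided by the IC50 for the stated parasite form. For Vero cytotoxicity, cells were seeded at 1.25×10^4 mL^-1 with compounds at 1000–1 µM, incubated 48 h, then given resazurin for a further 24 h (72 h total), with absorbance read at 570/600 nm. Triplicate, four determinations.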

Trypanosoma cruzi [3] = test: Trypanocidal activity against Trypanosoma cruzi TINF/CH/1956/Tulahuen DTU 6 trypamastigotes derived from infected Balb/c albino mouse after 24 hrs by resazurin dye based assay; assay type: functional, organism-based; conditions: TINF/CH/1956/Tulahuen DTU 6, 24 h
Method in brief: (§2)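 Bloodstream trypomastigotes taken from mice at peak parasitaemia were seeded at 2×10^6 mL^-1 in RPMI with 10% FBS. Compounds were added at 50–0.2 µM and incubated 24 h at 37 °C, 5% CO2, then with resazurin for 4 h. SDS was added and absorbance read at 570/600 nm. IC50 was fitted; triplicate, four separate determinations.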

Mus musculus [4] = test: (§3) Cardiotoxicity in Balb/c mouse infected with Trypanosoma cruzi MHOM/Pe/2011/Arequipa DTU 5 trypamastigotes assessed as change in serum LDH level at 100 mg/kg, po once daily for 5 consecutive days starting from day 10 post infection measured on day 127 post infection by biochemical analysis relative to control; assay type: toxicity, organism-based; conditions: in vivo
Trypanosoma cruzi [5] = test: Antitrypanosomal activity against Trypanosoma cruzi MHOM/Pe/2011/Arequipa DTU 5 trypamastigotes infected in Balb/c mouse assessed as reduction in Ig-G level in serum at 100 mg/kg, po once daily for 5 consecutive days starting from day 75 post infection measured on day 81 post infection by ELISA; assay type: functional, organism-based
Trypanosoma cruzi [6] = test: Trypanocidal activity against Trypanosoma cruzi MHOM/Pe/2011/Arequipa DTU 5 epimastigotes after 48 hrs by resazurin dye based assay; assay type: functional, organism-based; conditions: MHOM/Pe/2011/Arequipa DTU 5, 48 h
Method in brief: (§4)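 Exponential-phase epimastigotes were seeded at 5×10^5 mL^-1 with compounds at 100–0.2 µM (DMSO 0.01% v/v) at 28 °C. After 48 h, resazurin was added for another 24 h. SDS was then added and absorbance read at 570 and 600 nm.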

[7] = Selectivity index, ratio of IC50 for African green monkey Vero cells to IC50 for Trypanosoma cruzi TINF/CH/1956/Tulahuen DTU 6 amastigotes infected in African green monkey Vero cells; assay type: toxicity; conditions: read-out: Ratio IC50; method in brief: as §1
[8] = target: Superoxide dismutase [Cu-Zn] (Homo sapiens, UniProt P00441); test: Inhibition of human erythrocyte CuZn-SOD by UV-Visible spectrophotometric method
Sequence of Superoxide dismutase [Cu-Zn] (P00441 whole entry): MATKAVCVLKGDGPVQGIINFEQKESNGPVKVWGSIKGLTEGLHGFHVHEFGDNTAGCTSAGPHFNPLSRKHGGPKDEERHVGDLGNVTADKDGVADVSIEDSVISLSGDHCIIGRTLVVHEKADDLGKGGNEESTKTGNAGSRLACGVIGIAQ
Method in brief: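 SOD activity of parasite Fe-SOD and human CuZn-SOD was measured spectrophotometrically by the Beyer and Fridovich method, with compounds at 1–100 µM. Values are averages of three rate determinations; IC50 was obtained by linear regression and differences were tested by Newman-Keuls.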

Trypanosoma cruzi [9] = test: Induction of mitochondrial membrane potential disruption in Trypanosoma cruzi MHOM/Pe/2011/Arequipa DTU 5 epimastigotes assessed as inhibition of DNA replication and RNA synthesis at IC25 after 72 hrs by acridine orange staining based flow cytometry relative to control; assay type: functional
Method in brief: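 Arequipa epimastigotes were exposed for 72 h at IC25. DNA/RNA content was measured as acridine orange fluorescence by flow cytometry and compared with untreated control.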

Mus musculus [10] = test: as §3, with “Hepatotoxicity in” for “Cardiotoxicity in”, “in total bilirubin” for “in serum LDH”, “day 75” for “day 10”; assay type: toxicity, organism-based; conditions: in vivo
Mus musculus [11] = test: Toxicity in Balb/c mouse assessed as reduction in body mass at […], po once daily for 5 consecutive days starting from day 75 post infection relative to control; assay type: organism-based; parameters: scale not given: the % may be the effect or the level left; conditions: in vivo
Method in brief: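 Infected female BALB/c mice, six per group, received oral doses of 20 mg·kg^-1/day for 5 consecutive days (total 100 mg·kg^-1) in 5% DMSO/0.5% HPMC vehicle, from day 10 or day 75 pi. Body mass and deaths were monitored during and after treatment.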

Trypanosoma cruzi [12] = test: Trypanocidal activity against Trypanosoma cruzi MHOM/Pe/2011/Arequipa DTU 5 amastigotes infected in African green monkey Vero cells after 72 hrs by Giemsa-staining based microscopic assay; assay type: functional, organism-based; conditions: MHOM/Pe/2011/Arequipa DTU 5, Vero
Method in brief: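 Vero cells were seeded at 1×10^4/well on coverslips. After 24 h they were infected with culture-derived trypomastigotes (MOI 1:10, 24 h), then washed. Compounds were added at 100–0.2 µM (DMSO 0.01% v/v) for 72 h at 37 °C, 5% CO2. Slides were methanol-fixed and Giemsa-stained; amastigotes and infected cells were counted over 500 host cells. IC50 was derived by curve fitting; triplicate wells, four separate determinations.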

Trypanosoma cruzi [13] = test: Antitrypanosomal activity against Trypanosoma cruzi MHOM/Pe/2011/Arequipa DTU 5 trypamastigotes infected in Balb/c mouse assessed as reduction in Ig-G level in serum at 100 mg/kg, po pretreated once daily for 5 consecutive days starting from day 10 post infection followed by cyclophosphamide-induced immunosuppression on day 100 post infection every 4 days for a maximum of 3 doses measured on day 127 post infection by ELISA; assay type: functional, organism-based
Mus musculus [14] = test: as §3, with “Hepatotoxicity” for “Cardiotoxicity”, “total bilirubin” for “serum LDH”, “[…],” for “100 mg/kg,”; assay type: toxicity, organism-based; conditions: in vivo
Method in brief: (§5)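 Serum clinical chemistry in Arequipa-infected female BALB/c mice. Oral 20 mg·kg-1 per day for 5 days, started day 10 or day 75 pi. Samples taken at day 16 pi or day 81 pi, and on necropsy day. Markers: CK-MB and LDH (U/L), AST, ALT and alkaline phosphatase (U/L), total bilirubin. Results scored relative to infected untreated controls; uninfected reference n = 15.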

Trypanosoma cruzi [15] = test: Trypanocidal activity against Trypanosoma cruzi IRHOD/CO/2008/SN3 DTU 1 epimastigotes after 48 hrs by resazurin dye based assay; assay type: functional, organism-based; conditions: IRHOD/CO/2008/SN3 DTU 1, 48 h; method in brief: as §4
Trypanosoma cruzi [16] = test: Trypanocidal activity against Trypanosoma cruzi IRHOD/CO/2008/SN3 DTU 1 trypamastigotes derived from infected Balb/c albino mouse after 24 hrs by resazurin dye based assay; assay type: functional, organism-based; conditions: IRHOD/CO/2008/SN3 DTU 1, 24 h; method in brief: as §2
Trypanosoma cruzi [17] = test: Antitrypanosomal activity against Trypanosoma cruzi MHOM/Pe/2011/Arequipa DTU 5 trypamastigotes infected in Balb/c mouse assessed as reduction in splenomegaly at 100 mg/kg, po once daily for 5 consecutive days starting from day 10 post infection measured on day 127 post infection relative to control; assay type: functional
Mus musculus [18] = test: as §3, with “Hepatotoxicity” for “Cardiotoxicity”, “alkaline phosphatase” for “serum LDH”, “[…],” for “100 mg/kg,”, “75” for “10”; assay type: toxicity, organism-based; conditions: in vivo; method in brief: as §5
Trypanosoma cruzi [19] = test: Trypanocidal activity against Trypanosoma cruzi MHOM/Pe/2011/Arequipa DTU 5 trypamastigotes derived from infected Balb/c albino mouse after 24 hrs by resazurin dye based assay; assay type: functional, organism-based; conditions: MHOM/Pe/2011/Arequipa DTU 5, 24 h; method in brief: as §2
[20] = Selectivity index, ratio of IC50 for African green monkey Vero cells to IC50 for Trypanosoma cruzi MHOM/Pe/2011/Arequipa DTU 5 epimastigotes; assay type: toxicity; conditions: read-out: Ratio IC50; method in brief: as §1
Mus musculus [21] = test: as §3, with “Hepatotoxicity” for “Cardiotoxicity”, “alkaline phosphatase” for “serum LDH”; assay type: toxicity, organism-based; conditions: in vivo

SMILES | Activity (Trypanosoma cruzi [1]) | selectivity ratio [2] | IC50 (Trypanosoma cruzi [3]) [µM] | Activity (Mus musculus [4]) [%] | Activity (Trypanosoma cruzi [5]) | IC50 (Trypanosoma cruzi [6]) [µM] | selectivity ratio [7] | IC50 [8] [µM] | inhibition (INH) (Trypanosoma cruzi [9]) [%] | Activity (Mus musculus [10]) [%] | Activity (Mus musculus [11]) [%] | IC50 (Trypanosoma cruzi [12]) [µM] | Activity (Trypanosoma cruzi [13]) | Activity (Mus musculus [14]) [%] | IC50 (Trypanosoma cruzi [15]) [µM] | IC50 (Trypanosoma cruzi [16]) [µM] | Activity (Trypanosoma cruzi [17]) | Activity (Mus musculus [18]) [%] | IC50 (Trypanosoma cruzi [19]) [µM] | selectivity ratio [20] | other results
COc1ccc(C(=O)CCN2CCN(c3ccc([N+](=O)[O-])cc3)CC2)cc1 | Active | 15.7 | 14.5 | < 10 | inactive | 31.6 | 17.5 | > 100 | 72.9 | < 10 | > 10 | 29.4 | inactive | < 10 | 22 | 3.1 | Active | < 10 | 11.7 | 18.6 | Activity (Mus musculus [21]): < 10%
O=C(Cn1ccnc1[N+](=O)[O-])NCc1ccccc1 [BENZNIDAZOLE] |  |  | 15.1 |  |  |  |  |  | 22.4 |  |  | 8.3 |  |  |  |  |  |  | 12.4 |  | 
COc1ccc(C(=O)CCN2CCN(c3ccc(F)cc3)CC2)cc1 | Active | 30.2 | 1.2 | < 10 | inactive | 1.4 | 34.6 | 146 | 24.6 | < 10 | > 10 | 0.6 | inactive | < 10 | 2 | 1.4 | Active | < 10 | 1.1 | 40.2 | Activity (Mus musculus [21]): < 10%
COc1ccc(C(=O)CCN2CCN(c3ccc(Cl)cc3)CC2)cc1 | 68% | 40.9 | 2.9 | < 10 | inactive | 9.5 | 78.7 | 100 | 18 | < 10 | > 10 | 3.6 | Active | < 10 | 6.3 | 3.9 | 52% | < 10 | 3.4 | 31.5 | Activity (Mus musculus [21]): < 10%
